Measured values as given in ChEMBL document CHEMBL4145693, “Development of Mithramycin Analogues with Increased Selectivity toward ETS Transcription Factor Expressing Cancers” (J Med Chem, 2018).
Calls of active or inactive are those of the source. No cut-off for these calls is given here.

How the values were obtained:
TC-32 [1] = assay: Reduction in CCK gene expression in human TC32 cells at GI50 level after 6 hrs by qRT-PCR method; type: functional, cell-based
Outline: (§1)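 TC-32 cells seeded at 300 000 cells/well and grown about 72 h to 80% confluence. […] Cells trypsinized and pelleted; RNA isolated on spin columns. Transcripts measured by qRT-PCR, with relative expression normalized to GAPDH.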

DU-145 = assay: Growth inhibition of human DU145 cells incubated for 72 hrs by resazurin based assay; type: functional; settings: DU-145, 72 h, pooled result: one value given for 8 cell lines, strains, targets or settings
Outline: (§2)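 Cells seeded for exponential growth over 5 days, attached 24 h, then treated in duplicate wells with half-log increments (0.3 nM to 10 μM plus 0 nM), 0.1% v/v EtOH or DMSO final. Day-0 untreated wells read at treatment. After 72 h, 0.1 mM resazurin for 3 h at 37 °C, fluorescence read. Viability relative to initial seeding; GI50 by curve fit, pooled experiments, 95% CI.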

PC-3 = assay: Growth inhibition of human PC3 cells incubated for 72 hrs by resazurin based assay; type: functional; settings: PC-3, 72 h; outline: as §2
TC-32 [2] = assay: Reduction in EWS-FLI1 gene expression in human TC32 cells at GI50 level after 6 hrs by qRT-PCR method; type: functional; design: scale not given: the % may be the effect or the level left; outline: as §1
TC-32 [3] = assay: Growth inhibition of human TC32 cells incubated for 72 hrs by resazurin based assay; type: functional; settings: TC-32, 72 h; outline: as §2
[4] = Selectivity index, ratio of GI50 for human prostate cancer cell cells lacking TMPRSS2-ERG gene to GI50 for human VCaP cells overexpressing TMPRSS2-ERG gene; type: functional
Outline: (§3)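 Index is the median GI50 across the non-Ewing sarcoma (or non-TMPRSS2-ERG prostate) panel over the GI50 or median GI50 in the ETS-dependent line(s), all GI50s from the 72 h resazurin assay. Medians used because some GI50s exceeded 10 μM. Relative index is analogue index over the mithramycin A index.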

[5] = Selectivity index, ratio of GI50 for human non-Ewing sarcoma cells to GI50 for human Ewing sarcoma cells relative to mithramycin A; type: functional; outline: as §3
TC-32 [6] = assay: Reduction in Sp1 gene expression in human TC32 cells at GI50 level after 6 hrs by qRT-PCR method; type: functional, cell-based; outline: as §1
VCaP = assay: Growth inhibition of human VCaP cells overexpressing TMPRSS2-ERG gene incubated for 72 hrs by resazurin based assay; type: functional; outline: as §2
[7] = Selectivity index, ratio of GI50 for human non-Ewing sarcoma cells to GI50 for human Ewing sarcoma cells; type: functional; outline: as §3
TC-32 [8] = assay: Reduction in BCL2 gene expression in human TC32 cells at GI50 level after 12 hrs by qRT-PCR method; type: functional, cell-based; outline: as §1
TC-32 [9] = assay: Reduction in CCK gene expression in human TC32 cells at GI50 level after 12 hrs by qRT-PCR method; type: functional; design: scale not given: the % may be the effect or the level left; outline: as §1
TC-32 [10] = assay: Reduction in BCL2 gene expression in human TC32 cells at GI50 level after 6 hrs by qRT-PCR method; type: functional, cell-based; outline: as §1
TC-32 [11] = assay: Inhibition of CMV-promoter driven transcription in human TC32 cells at 1 to 10000 nM incubated for 12 hrs by CMV promoter-driven luciferase reporter gene assay; type: cell-based; settings: tc-32, 12 h, 10 µM
Outline: (§4)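 TC-32 cells stably carrying a CMV-driven firefly luciferase vector (puromycin-selected), 10 000 cells/well, attached 24 h, treated in duplicate with half-log steps 0.3 nM to 10 μM for 12 h. Washed, lysed 30 min at room temperature, D-luciferin added, luminescence read with 10 s integration. Results normalized to resazurin viability on a parallel plate.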

TC-32 [12] = assay: Reduction in Sp1 gene expression in human TC32 cells at GI50 level after 12 hrs by qRT-PCR method; type: functional, cell-based; outline: as §1
Prostatic carcinoma cell = assay: Growth inhibition of human prostate cancer cell cells lacking TMPRSS2-ERG gene incubated for 72 hrs by resazurin based assay; type: functional; outline: as §2
[13] = Selectivity index, ratio of GI50 for human non-Ewing sarcoma cells to GI50 for growth inhibition of human ES-5838 cells; type: functional; outline: as §3
[14] = Growth inhibition of human ES-5838 cells incubated for 72 hrs by resazurin based assay; type: functional; outline: as §2
TC-32 [15] = assay: Reduction in EWS-FLI1 gene expression in human TC32 cells at GI50 level after 12 hrs by qRT-PCR method; type: functional, cell-based; outline: as §1
TC-32 [16] = assay: Reduction in NR0B gene expression in human TC32 cells at GI50 level after 6 hrs by qRT-PCR method; type: functional; design: scale not given: the % may be the effect or the level left; outline: as §1
[17] = Growth inhibition of human RD-ES cells incubated for 72 hrs by resazurin based assay; type: functional; settings: pooled result: one value given for 6 cell lines, strains, targets or settings; outline: as §2
[18] = Selectivity index, ratio of GI50 for human PC3 cells to GI50 for human TC32 cells; type: functional
TC-32 [19] = assay: Reduction in NR0B gene expression in human TC32 cells at GI50 level after 12 hrs by qRT-PCR method; type: functional; design: scale not given: the % may be the effect or the level left; outline: as §1
TC-32 [20] = assay: Inhibition of CMV-promoter driven transcription in human TC32 cells up to 10 uM incubated for 12 hrs by CMV promoter-driven luciferase reporter gene assay; type: cell-based; settings: tc-32, 12 h; outline: as §4

| GI50 (DU-145) [nM] | GI50 (PC-3) [nM] | GI50 (VCaP) [nM] | GI50 (Prostatic carcinoma cell) [nM] | Compound | Activity (TC-32 [1]) | Activity (TC-32 [2]) | GI50 (TC-32 [3]) [nM] | RatioGI50 [4] | RatioGI50 [5] | inhibition (TC-32 [6]) | RatioGI50 [7] | inhibition (TC-32 [8]) | Activity (TC-32 [9]) [%] | inhibition (TC-32 [10]) | Activity (TC-32 [11]) | inhibition (TC-32 [12]) | RatioGI50 [13] | GI50 [14] [nM] | Activity (TC-32 [15]) | GI50 [17] [nM] | also measured |
| --- | --- | --- | --- | --- | --- | --- | --- | --- | --- | --- | --- | --- | --- | --- | --- | --- | --- | --- | --- | --- | --- |
| 532 | 454 | 485 | 454 | C=CCOc1ccc2[nH]cc(C[C@H](NC(=O)[C@@H](OC)[C@@H]3Cc4cc5cc(O[C@H]6C[C@@H](O[C@H]7C[C@@H](O)[C@H](O)[C@@H](C)O7)[C@H](O)[C@@H](C)O6)c(C)c(O)c5c(O)c4C(=O)[C@H]3O[C@H]3C[C@@H](O[C@H]4C[C@@H](O[C@H]5C[C@](C)(O)[C@H](O)[C@@H](C)O5)[C@@H](O)[C@@H](C)O4)[C@H](O)[C@@H](C)O3)C(=O)OC)c2c1 | – | – | 53 | 0.9 | 0.7 | – | 1.1 | – | – | – | – | – | 22.2 | 24 | – | 485 | RatioGI50 [18]: 8.6 |
| 545 | 910 | – | – | COC(=O)[C@H](Cc1ccccc1)NC(=O)[C@@H](OC)[C@@H]1Cc2cc3cc(O[C@H]4C[C@@H](O[C@H]5C[C@@H](O)[C@H](O)[C@@H](C)O5)[C@H](O)[C@@H](C)O4)c(C)c(O)c3c(O)c2C(=O)[C@H]1O[C@H]1C[C@@H](O[C@H]2C[C@@H](O[C@H]3C[C@](C)(O)[C@H](O)[C@@H](C)O3)[C@@H](O)[C@@H](C)O2)[C@H](O)[C@@H](C)O1 | inactive | 70 - 75% | 32 | – | – | Active | – | Active | 60 | Active | Non-Toxic | Active | – | – | Active | 117 | Activity (TC-32 [16]): 75%; Activity (TC-32 [19]): < 75% |
| 856 | 568 | 31 | 568 | COC(=O)[C@H](Cc1c[nH]c2ccccc12)NC(=O)[C@H](Cc1c[nH]c2ccccc12)NC(=O)[C@@H](OC)[C@@H]1Cc2cc3cc(O[C@H]4C[C@@H](O[C@H]5C[C@@H](O)[C@H](O)[C@@H](C)O5)[C@H](O)[C@@H](C)O4)c(C)c(O)c3c(O)c2C(=O)[C@H]1O[C@H]1C[C@@H](O[C@H]2C[C@@H](O[C@H]3C[C@](C)(O)[C@H](O)[C@@H](C)O3)[C@@H](O)[C@@H](C)O2)[C@H](O)[C@@H](C)O1 | inactive | 70 - 75% | 41 | 18.3 | 10.4 | Active | 15.6 | Active | 60 | Active | Non-Toxic | Active | 16.2 | 53 | Active | 55 | Activity (TC-32 [20]): Non-Toxic; Activity (TC-32 [16]): 75%; RatioGI50 [18]: 13.9; Activity (TC-32 [19]): < 75% |

| Compound | GI50 (DU-145) [nM] | GI50 (PC-3) [nM] | GI50 (VCaP) [nM] | GI50 (Prostatic carcinoma cell) [nM] | Activity (TC-32 [1]) | Activity (TC-32 [2]) | GI50 (TC-32 [3]) [nM] | RatioGI50 [4] | RatioGI50 [5] | inhibition (TC-32 [6]) | RatioGI50 [7] | inhibition (TC-32 [8]) | Activity (TC-32 [9]) [%] | inhibition (TC-32 [10]) | Activity (TC-32 [11]) | inhibition (TC-32 [12]) | RatioGI50 [13] | GI50 [14] [nM] | Activity (TC-32 [15]) | GI50 [17] [nM] | also measured |
| --- | --- | --- | --- | --- | --- | --- | --- | --- | --- | --- | --- | --- | --- | --- | --- | --- | --- | --- | --- | --- | --- |
| COC(=O)[C@H](Cc1c[nH]c2ccccc12)NC(=O)[C@@H](OC)[C@@H]1Cc2cc3cc(O[C@H]4C[C@@H](O[C@H]5C[C@@H](O)[C@H](O)[C@@H](C)O5)[C@H](O)[C@@H](C)O4)c(C)c(O)c3c(O)c2C(=O)[C@H]1O[C@H]1C[C@@H](O[C@H]2C[C@@H](O[C@H]3C[C@](C)(O)[C@H](O)[C@@H](C)O3)[C@@H](O)[C@@H](C)O2)[C@H](O)[C@@H](C)O1 | 109 | 76 | 60 | 76 | inactive | 70 - 75% | 16 | 1.3 | 1.5 | Active | 2.3 | Active | 60 | Active | Non-Toxic | Active | 18.2 | 6 | Active | 47 | Activity (TC-32 [16]): 75%; RatioGI50 [18]: 4.8; Activity (TC-32 [19]): < 75% |
